In ChEMBL document CHEMBL3232764, “Influence of the adamantyl moiety on the activity of biphenylacrylohydroxamic acid-based HDAC inhibitors” (Eur J Med Chem, 2014):
The source made the active and inactive calls. No cut-off for these calls is given here.

Key:
[1] = test system: IGROV-1; assay: Cell cycle arrest in human IGROV1 cells assessed as accumulation at S phase at IC80 after 24 hrs by propidium iodide staining-based flow cytometry (reference value: 36.81%); format: functional
In short: (§1)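 Cell-cycle distribution in IGROV-1 cells read by flow cytometry of propidium iodide–stained cells.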

[2] = test system: IGROV-1; assay: Induction of apoptosis in human IGROV1 cells at IC80 after 72 hrs by TUNEL and flow cytometry analysis (reference value: 4%); format: functional
[3] = target: Histone deacetylase 3 (Homo sapiens, UniProt O15379)
Sequence of Histone deacetylase 3 (O15379 whole entry): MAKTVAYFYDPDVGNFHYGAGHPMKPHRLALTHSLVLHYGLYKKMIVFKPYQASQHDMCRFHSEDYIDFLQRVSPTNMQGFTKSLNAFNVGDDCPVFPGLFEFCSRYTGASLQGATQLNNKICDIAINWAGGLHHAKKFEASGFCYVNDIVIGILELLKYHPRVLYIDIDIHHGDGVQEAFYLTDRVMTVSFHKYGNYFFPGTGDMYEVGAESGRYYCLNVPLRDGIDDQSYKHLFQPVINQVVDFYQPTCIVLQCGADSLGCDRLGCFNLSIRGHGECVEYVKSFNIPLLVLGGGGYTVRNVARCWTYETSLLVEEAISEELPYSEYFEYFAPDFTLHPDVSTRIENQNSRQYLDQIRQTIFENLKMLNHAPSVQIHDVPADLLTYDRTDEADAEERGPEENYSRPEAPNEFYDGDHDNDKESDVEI

[4] = target: Histone deacetylase 4 (Homo sapiens, UniProt P56524); assay: Inhibition of human HDAC4 using fluorogenic tetrapeptide RHKKAc as substrate
Sequence of Histone deacetylase 4 (P56524 whole entry): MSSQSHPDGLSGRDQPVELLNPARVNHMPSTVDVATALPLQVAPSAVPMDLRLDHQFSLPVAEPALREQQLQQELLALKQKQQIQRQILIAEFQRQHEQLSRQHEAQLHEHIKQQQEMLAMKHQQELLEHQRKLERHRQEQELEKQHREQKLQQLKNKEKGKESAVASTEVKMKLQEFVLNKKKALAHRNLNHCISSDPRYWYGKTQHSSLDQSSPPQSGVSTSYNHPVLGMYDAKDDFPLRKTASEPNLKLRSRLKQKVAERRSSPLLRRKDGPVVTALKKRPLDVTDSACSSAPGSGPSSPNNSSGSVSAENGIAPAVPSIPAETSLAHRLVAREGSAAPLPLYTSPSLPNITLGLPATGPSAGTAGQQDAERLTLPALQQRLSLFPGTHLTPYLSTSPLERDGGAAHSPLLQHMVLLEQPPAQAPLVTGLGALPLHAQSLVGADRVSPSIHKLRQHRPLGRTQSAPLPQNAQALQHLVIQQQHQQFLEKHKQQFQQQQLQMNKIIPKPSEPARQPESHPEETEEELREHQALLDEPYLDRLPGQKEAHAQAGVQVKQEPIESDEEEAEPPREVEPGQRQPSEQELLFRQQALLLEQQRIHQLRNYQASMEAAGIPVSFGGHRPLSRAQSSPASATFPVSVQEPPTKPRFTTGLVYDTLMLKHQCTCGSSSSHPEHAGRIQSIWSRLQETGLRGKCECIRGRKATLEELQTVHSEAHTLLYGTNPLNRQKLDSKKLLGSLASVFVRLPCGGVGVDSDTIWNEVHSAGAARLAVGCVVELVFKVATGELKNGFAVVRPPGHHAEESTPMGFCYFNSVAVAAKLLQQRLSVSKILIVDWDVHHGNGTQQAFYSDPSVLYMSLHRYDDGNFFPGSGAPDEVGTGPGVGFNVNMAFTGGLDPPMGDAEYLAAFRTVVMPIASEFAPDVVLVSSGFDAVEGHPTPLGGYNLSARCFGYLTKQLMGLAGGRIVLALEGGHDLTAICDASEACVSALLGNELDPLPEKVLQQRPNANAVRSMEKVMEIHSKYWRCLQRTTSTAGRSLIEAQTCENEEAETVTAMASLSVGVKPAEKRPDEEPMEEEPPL

[5] = target: Histone deacetylase 9 (Homo sapiens, UniProt Q9UKV0); assay: Inhibition of human HDAC9 using fluorogenic tetrapeptide RHKKAc as substrate
Sequence of Histone deacetylase 9 (Q9UKV0 whole entry): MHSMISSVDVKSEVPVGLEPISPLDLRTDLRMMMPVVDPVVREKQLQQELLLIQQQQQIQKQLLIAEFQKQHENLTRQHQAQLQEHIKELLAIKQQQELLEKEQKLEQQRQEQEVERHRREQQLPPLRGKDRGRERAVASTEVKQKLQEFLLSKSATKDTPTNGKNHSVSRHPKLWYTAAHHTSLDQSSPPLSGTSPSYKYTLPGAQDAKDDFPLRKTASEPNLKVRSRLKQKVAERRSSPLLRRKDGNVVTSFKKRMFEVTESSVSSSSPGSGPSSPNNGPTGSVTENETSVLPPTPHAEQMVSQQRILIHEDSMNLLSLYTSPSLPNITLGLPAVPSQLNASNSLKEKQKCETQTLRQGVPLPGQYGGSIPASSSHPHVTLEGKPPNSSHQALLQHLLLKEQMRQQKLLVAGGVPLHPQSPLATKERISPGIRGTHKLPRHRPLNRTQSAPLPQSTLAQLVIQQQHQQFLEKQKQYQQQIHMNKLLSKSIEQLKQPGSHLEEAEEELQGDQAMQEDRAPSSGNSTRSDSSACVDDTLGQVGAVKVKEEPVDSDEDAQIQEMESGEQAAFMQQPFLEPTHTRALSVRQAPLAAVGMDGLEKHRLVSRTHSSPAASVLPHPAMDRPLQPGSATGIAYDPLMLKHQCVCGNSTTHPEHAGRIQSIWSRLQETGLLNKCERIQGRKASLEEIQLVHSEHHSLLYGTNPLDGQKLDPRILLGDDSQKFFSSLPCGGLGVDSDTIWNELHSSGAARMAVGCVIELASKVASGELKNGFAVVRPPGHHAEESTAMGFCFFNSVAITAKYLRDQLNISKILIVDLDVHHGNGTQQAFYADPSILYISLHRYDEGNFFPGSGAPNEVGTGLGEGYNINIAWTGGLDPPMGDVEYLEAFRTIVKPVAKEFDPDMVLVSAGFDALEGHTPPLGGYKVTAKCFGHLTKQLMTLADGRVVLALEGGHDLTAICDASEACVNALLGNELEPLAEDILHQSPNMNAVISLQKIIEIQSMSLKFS

[6] = Cell cycle arrest in human IGROV1 cells assessed as accumulation at G2/M phase at IC80 after 24 hrs by propidium iodide staining-based flow cytometry (reference value: 13.21%); format: functional; details: IGROV-1; in short: as §1
[7] = target: T1, Protein deacetylase HDAC6 (Homo sapiens, UniProt Q9UBN7); assay: Inhibition of human HDAC6 using fluorogenic tetrapeptide RHKKAc as substrate
T1 sequence (Q9UBN7 whole entry): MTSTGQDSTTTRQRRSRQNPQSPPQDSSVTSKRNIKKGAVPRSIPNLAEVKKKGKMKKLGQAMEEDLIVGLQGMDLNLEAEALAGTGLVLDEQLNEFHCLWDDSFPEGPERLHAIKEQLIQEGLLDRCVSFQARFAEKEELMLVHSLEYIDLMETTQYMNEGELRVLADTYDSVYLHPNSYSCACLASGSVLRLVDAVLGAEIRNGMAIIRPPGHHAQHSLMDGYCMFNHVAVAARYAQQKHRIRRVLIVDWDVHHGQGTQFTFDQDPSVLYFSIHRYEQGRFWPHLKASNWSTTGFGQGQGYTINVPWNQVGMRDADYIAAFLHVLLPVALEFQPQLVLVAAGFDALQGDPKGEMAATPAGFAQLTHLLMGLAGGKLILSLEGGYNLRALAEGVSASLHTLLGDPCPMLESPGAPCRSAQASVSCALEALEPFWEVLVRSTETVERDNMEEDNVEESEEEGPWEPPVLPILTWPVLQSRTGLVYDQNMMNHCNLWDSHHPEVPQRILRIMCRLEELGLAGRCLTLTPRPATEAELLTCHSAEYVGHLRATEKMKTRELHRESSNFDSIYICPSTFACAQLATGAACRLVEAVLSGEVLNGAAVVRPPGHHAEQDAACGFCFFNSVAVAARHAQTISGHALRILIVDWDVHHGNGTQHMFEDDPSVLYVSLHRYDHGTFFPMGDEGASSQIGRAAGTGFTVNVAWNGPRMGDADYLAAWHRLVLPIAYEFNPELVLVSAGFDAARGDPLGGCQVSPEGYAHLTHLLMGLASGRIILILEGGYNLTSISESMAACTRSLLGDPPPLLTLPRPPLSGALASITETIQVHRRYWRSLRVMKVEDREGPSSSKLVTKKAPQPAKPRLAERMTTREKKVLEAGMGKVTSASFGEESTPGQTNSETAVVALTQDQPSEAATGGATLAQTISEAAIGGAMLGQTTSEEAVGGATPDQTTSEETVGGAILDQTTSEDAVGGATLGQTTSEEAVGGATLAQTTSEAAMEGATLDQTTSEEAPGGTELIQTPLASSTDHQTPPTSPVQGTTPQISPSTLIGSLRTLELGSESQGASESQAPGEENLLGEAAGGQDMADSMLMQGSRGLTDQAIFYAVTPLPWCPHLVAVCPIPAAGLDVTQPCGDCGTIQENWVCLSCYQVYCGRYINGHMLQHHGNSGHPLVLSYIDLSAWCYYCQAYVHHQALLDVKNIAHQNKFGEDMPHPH

[8] = test system: IGROV-1; assay: Cell cycle arrest in human IGROV1 cells assessed as accumulation at G1 phase at IC80 after 24 hrs by propidium iodide staining-based flow cytometry (reference value: 49.98%); format: functional; in short: as §1
[9] = target: T2, Polyamine deacetylase HDAC10 (Homo sapiens, UniProt Q969S8); assay: Inhibition of human HDAC10 using fluorogenic tetrapeptide RHKKAc as substrate
T2 sequence (Q969S8 whole entry): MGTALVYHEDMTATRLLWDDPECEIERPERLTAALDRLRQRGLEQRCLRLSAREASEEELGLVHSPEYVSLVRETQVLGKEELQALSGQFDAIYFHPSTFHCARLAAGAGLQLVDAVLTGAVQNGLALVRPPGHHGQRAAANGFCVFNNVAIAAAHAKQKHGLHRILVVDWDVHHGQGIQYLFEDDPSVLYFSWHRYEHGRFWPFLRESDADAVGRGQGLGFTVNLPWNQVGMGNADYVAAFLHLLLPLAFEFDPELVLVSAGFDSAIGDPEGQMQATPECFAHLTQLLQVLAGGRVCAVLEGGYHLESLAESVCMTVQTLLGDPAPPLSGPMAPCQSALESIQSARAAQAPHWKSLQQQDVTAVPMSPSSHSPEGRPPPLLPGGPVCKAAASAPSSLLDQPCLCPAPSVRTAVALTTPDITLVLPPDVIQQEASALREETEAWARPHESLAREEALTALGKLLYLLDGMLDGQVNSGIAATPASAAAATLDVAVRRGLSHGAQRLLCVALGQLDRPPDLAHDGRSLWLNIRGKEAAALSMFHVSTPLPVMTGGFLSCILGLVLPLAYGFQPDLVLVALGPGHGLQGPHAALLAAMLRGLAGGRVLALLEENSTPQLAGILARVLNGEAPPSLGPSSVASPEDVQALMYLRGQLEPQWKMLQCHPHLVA

[10] = target: T3, Histone deacetylase 11 (Homo sapiens, UniProt Q96DB2); assay: Inhibition of human HDAC11 using fluorogenic tetrapeptide RHKKAc as substrate
T3 sequence (Q96DB2 whole entry): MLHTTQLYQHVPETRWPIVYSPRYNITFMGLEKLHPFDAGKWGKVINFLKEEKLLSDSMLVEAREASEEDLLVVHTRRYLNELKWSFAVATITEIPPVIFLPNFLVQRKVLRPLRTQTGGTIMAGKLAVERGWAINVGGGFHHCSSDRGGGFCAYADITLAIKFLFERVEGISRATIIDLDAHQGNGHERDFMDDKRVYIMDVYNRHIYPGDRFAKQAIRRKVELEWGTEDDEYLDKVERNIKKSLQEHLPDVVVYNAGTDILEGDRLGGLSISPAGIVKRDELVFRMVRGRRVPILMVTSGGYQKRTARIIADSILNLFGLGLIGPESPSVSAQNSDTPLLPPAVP

[11] = target: T4, Histone deacetylase 8 (Homo sapiens, UniProt Q9BY41); assay: Inhibition of human HDAC8 using fluorogenic tetrapeptide RHKKAc as substrate
T4 sequence (Q9BY41 whole entry): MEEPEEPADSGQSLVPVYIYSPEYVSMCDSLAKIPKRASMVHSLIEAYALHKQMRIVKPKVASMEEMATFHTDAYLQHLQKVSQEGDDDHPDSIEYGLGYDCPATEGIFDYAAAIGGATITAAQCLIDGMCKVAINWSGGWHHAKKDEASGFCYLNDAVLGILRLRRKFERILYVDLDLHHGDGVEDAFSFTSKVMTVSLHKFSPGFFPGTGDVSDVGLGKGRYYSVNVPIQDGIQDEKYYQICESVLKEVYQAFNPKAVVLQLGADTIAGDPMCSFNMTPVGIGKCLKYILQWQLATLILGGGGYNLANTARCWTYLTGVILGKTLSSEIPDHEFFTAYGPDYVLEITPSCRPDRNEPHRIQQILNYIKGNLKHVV

[12] = target: Histone deacetylase 1 (Homo sapiens, UniProt Q13547); assay: Inhibition of human HDAC1 using fluorogenic tetrapeptide RHKKAc as substrate
Sequence of Histone deacetylase 1 (Q13547 whole entry): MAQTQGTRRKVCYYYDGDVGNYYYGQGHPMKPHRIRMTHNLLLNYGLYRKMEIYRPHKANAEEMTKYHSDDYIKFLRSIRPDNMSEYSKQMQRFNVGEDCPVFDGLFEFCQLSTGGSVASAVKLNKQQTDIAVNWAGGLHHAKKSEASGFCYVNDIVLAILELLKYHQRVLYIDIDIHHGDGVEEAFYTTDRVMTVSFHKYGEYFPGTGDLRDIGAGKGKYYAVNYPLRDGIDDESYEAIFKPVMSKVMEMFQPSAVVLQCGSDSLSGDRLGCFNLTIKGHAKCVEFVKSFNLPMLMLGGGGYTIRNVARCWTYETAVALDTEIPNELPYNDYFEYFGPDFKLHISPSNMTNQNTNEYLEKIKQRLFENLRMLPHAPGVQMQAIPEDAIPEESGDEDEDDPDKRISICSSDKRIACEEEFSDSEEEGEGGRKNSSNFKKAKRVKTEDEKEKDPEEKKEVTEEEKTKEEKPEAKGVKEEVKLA

[13] = target: Histone deacetylase 5 (Homo sapiens, UniProt Q9UQL6); assay: Inhibition of human HDAC5 using fluorogenic tetrapeptide RHKKAc as substrate
Sequence of Histone deacetylase 5 (Q9UQL6 whole entry): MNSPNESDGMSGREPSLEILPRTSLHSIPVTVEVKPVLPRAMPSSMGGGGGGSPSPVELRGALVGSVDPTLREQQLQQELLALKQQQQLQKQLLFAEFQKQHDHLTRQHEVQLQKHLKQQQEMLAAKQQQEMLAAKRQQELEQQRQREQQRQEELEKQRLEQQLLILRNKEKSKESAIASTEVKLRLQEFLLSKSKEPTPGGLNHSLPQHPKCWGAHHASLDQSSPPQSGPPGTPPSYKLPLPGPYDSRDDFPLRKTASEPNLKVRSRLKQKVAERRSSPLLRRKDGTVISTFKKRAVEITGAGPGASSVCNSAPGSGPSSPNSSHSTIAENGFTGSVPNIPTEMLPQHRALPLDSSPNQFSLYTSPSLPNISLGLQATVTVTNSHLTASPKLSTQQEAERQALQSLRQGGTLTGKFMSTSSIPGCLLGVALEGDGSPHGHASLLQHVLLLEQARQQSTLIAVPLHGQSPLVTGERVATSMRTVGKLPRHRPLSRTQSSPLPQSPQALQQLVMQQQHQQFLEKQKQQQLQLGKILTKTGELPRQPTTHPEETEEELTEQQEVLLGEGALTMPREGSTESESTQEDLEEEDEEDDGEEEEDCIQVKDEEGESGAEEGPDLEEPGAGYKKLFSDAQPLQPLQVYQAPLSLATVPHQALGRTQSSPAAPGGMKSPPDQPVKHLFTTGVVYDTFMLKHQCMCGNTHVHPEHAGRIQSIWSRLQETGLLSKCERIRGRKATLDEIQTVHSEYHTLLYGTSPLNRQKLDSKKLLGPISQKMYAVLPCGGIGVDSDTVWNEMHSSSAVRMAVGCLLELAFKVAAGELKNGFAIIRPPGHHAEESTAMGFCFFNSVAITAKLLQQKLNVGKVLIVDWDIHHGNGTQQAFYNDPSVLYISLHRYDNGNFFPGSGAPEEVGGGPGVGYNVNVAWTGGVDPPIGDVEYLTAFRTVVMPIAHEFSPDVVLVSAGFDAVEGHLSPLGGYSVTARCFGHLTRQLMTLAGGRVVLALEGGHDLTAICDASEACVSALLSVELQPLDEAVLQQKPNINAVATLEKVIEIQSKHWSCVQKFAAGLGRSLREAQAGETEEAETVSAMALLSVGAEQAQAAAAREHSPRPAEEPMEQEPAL

[14] = test system: IGROV-1; assay: Antiproliferative activity against human IGROV1 cells assessed as growth inhibition after 72 hrs; format: functional, cell-based; details: IGROV-1, 72 h
In short: (§2)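 Log-phase cells seeded in duplicate in 6-well plates; drug added 24 h after seeding. Cells harvested 72 h after drug exposure and counted with a cell counter. IC50 = drug concentration giving 50% reduction in cell number versus untreated control.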

[15] = test system: IGROV-1; assay: Induction of DNA damage in human IGROV1 cells assessed as p53 phosphorylation at Ser15 at 1 to 2 uM after 4 to 48 hrs by Western blot analysis; format: functional, cell-based
In short: (§3)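 Cells treated with various concentrations of HDAC inhibitors, collected, lysed and analysed by Western blotting.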

[16] = target: T5, Protein deacetylase HDAC6 (Homo sapiens) (UniProt Q9UBN7); assay: Inhibition of HDAC6 in human IGROV1 cells assessed as increase in tubulin acetylation at IC80 after 4 to 24 hrs by Western blot analysis; format: cell-based; details: IGROV-1; in short: as §3
T5 sequence (whole entry): T1 sequence (Q9UBN7 whole entry)

[17] = test system: Mus musculus; assay: Toxicity in athymic nude Swiss mouse xenografted with human HCT116 cells at 50 mg/kg, po administered once-daily for 5 days a week for 5 weeks starting 3 days post tumor implantation; format: organism-based, HCT-116; parameters: dose 50 mg/kg, route oral; details: in vivo
In short: (§4)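 Female athymic Swiss nude mice given 10⁷ exponentially growing HCT116 cells s.c. in the right flank; tumor lines maintained by serial s.c. fragment passage. Dosing began 3 days after implantation: 50 mg/kg orally, once daily 4–5 days/week for 5 weeks (24 doses total). Compound dissolved in DMSO, diluted in PBS with 5% Cremophor to 10% DMSO final.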

[18] = Antiproliferative activity against p53 defective cis-platinum-resistant human IGROV1/Pt1 cells assessed as growth inhibition after 72 hrs; format: functional, cell-based; details: IGROV-1/Pt1, 72 h; in short: as §2
[19] = cells; format: functional, cell-based; details: Homo sapiens, NCI-H460, 72 h
[20] = test system: HCT-116; assay: Antiproliferative activity against human HCT116 cells assessed as growth inhibition after 72 hrs; format: functional, cell-based; details: HCT-116, 72 h; in short: as §2
[21] = test system: HCT-116; assay: Anticancer activity against human HCT116 cells xenografted in athymic nude Swiss mouse assessed as tumor growth inhibition at 50 mg/kg, po administered once-daily for 5 days a week for 5 weeks starting 3 days post tumor implantation; format: functional; details: read-out: TGI; in short: as §4
[22] = target: Histone deacetylase 2 (Homo sapiens, UniProt Q92769); format: cell-based, HeLa
Sequence of Histone deacetylase 2 (Q92769 whole entry): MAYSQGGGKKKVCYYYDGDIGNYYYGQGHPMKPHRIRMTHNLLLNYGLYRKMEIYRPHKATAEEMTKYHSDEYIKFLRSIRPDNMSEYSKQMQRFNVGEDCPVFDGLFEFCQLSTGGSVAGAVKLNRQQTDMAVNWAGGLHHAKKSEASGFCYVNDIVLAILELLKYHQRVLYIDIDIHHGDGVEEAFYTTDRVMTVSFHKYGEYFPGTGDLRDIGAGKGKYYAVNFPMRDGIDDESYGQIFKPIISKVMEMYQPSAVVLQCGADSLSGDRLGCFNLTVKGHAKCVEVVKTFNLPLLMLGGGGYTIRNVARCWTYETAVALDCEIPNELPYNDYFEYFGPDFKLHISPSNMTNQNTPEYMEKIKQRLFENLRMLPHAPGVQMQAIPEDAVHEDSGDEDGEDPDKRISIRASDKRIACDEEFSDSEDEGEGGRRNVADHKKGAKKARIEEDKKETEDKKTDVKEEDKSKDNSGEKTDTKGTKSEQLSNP

SMILES: COc1ccc(-c2ccc(/C=C/C(=O)NO)cc2)cc1
- Activity [1]: 55.84%
- Activity [2]: 90%
- IC50 [3]: 84.5 µM
- IC50 [4]: 99.4 µM
- IC50 [5]: 39.3 µM
- Activity [6]: 2.11%
- IC50 [7]: 0.0368 µM
- Activity [8]: 42.05%
- IC50 [9]: 91 µM
- IC50 [10]: 73 µM
- IC50 [11]: 0.0698 µM
- IC50 [12]: 8.55 µM
- IC50 [13]: 29.6 µM

SMILES: O=C(/C=C/c1ccc(-c2ccc(O)cc2)cc1)NO
- IC50 [3]: 4.57 µM
- IC50 [4]: 17.1 µM
- IC50 [5]: 8.92 µM
- IC50 [7]: 0.0418 µM
- IC50 [9]: 11 µM
- IC50 [10]: 5.01 µM
- IC50 [11]: 0.162 µM
- IC50 [12]: 5.51 µM
- IC50 [13]: 11.2 µM

SMILES: COc1ccc(-c2ccc(/C=C/C(=O)NO)cc2)cc1C12CC3CC(CC(C3)C1)C2
- IC50 [14]: 0.96 µM
- Activity [15]: Active
- Activity [16]: inactive
- Activity [1]: 18.14%
- Activity [2]: 42%
- Activity [17]: Non-toxic
- IC50 [18]: 1.8 µM
- IC50 [19]: 1.42 µM
- Activity [6]: 3.39%
- Activity [8]: 78.46%
- IC50 [10]: 77 µM
- IC50 [20]: 1.3 µM
- inhibition in vivo at 50 mg/kg [21]: 60%
- IC50 [22]: 2.3 µM

SMILES: O=C(CCCCCCC(=O)Nc1ccccc1)NO [VORINOSTAT]
- Activity [2]: 37%

SMILES: O=C(/C=C/c1ccc(-c2ccc(O)c(C34CC5CC(CC(C5)C3)C4)c2)cc1)NO
- IC50 [14]: 1.1 µM
- IC50 [3]: 55.6 µM
- IC50 [4]: 61.4 µM
- IC50 [18]: 1.3 µM
- IC50 [5]: 41.4 µM
- IC50 [19]: 0.83 µM
- IC50 [7]: 2.8 µM
- IC50 [9]: > 100 µM
- IC50 [10]: 57.2 µM
- IC50 [11]: 6.96 µM
- IC50 [20]: 0.58 µM
- IC50 [12]: > 100 µM
- IC50 [13]: 78.4 µM
- IC50 [22]: 2.64 µM

SMILES: O=C(NO)c1ccc2cc(-c3ccc(O)c(C45CC6CC(CC(C6)C4)C5)c3)ccc2c1
- IC50 [14]: 0.65 µM
- IC50 [18]: 1.1 µM
- IC50 [19]: 1 µM
- IC50 [20]: 0.7 µM

SMILES: COc1ccc(-c2ccc3cc(C(=O)NO)ccc3c2)cc1C12CC3CC(CC(C3)C1)C2
- IC50 [14]: 1.5 µM
- IC50 [18]: 4.16 µM
- IC50 [19]: 1.3 µM
- IC50 [20]: 1.4 µM

SMILES: O=C(/C=C/c1ccc(-c2ccc(O)c(C34CC5CC(CC(C5)C3)C4)c2)c(Cl)c1)NO
- IC50 [14]: 1.34 µM
- IC50 [18]: 1.6 µM
- IC50 [19]: 5.4 µM
- IC50 [20]: 5.4 µM

SMILES: O=C(/C=C/c1ccc(-c2ccccc2)cc1)NO
- IC50 [18]: 4.3 µM

SMILES: O=C(/C=C/c1ccc(-c2cccc(C34CC5CC(CC(C5)C3)C4)c2)cc1)NO
- IC50 [14]: 1.23 µM
- IC50 [18]: 5.7 µM
- IC50 [19]: > 10 µM
- IC50 [20]: 10.3 µM
- IC50 [22]: > 10 µM

SMILES: O=C(/C=C/c1ccc(-c2cc3c(c(C45CC6CC(CC(C6)C4)C5)c2)OCCO3)cc1)NO
- IC50 [14]: 1.2 µM
- IC50 [18]: 0.8 µM
- IC50 [19]: 1 µM
- IC50 [20]: 2.55 µM
